These results are taken from PMC9546099 (British Journal of Clinical Pharmacology, 2022).

Series [1] in a line: Metabolite profiling in plasma AUC pool by LC-AMS. In kind it is in vivo, human. The settings on record: average, AMS radiodetection. In short, it runs like this:
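A per-subject plasma AUC pool (Hamilton method) covered at least the last quantifiable time point. Plasma (5 g) was precipitated twice with acetonitrile, evaporated and resuspended in DMSO:acetonitrile:water 20:20:60. LC fractions were measured by AMS, with carbon content in duplicate. Peaks were assigned against spiked synthetic standards (UV 250 nm). Extraction recovery compared pool versus supernatant and reconstituted-extract radioactivity.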

For the next series, the system named is COMT. The settings on record: cited from earlier work; for IC50: read-out: IC50 against COMT.
The format of series [2] is in vivo, human. The settings on record: for Tmax: t max; for Tmax / Tlag: median (minimum - maximum). The procedure, abridged: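 Plasma was precipitated with acetonitrile plus internal standards, vortexed and centrifuged. Supernatant was diluted with water for validated LC-MS/MS of parent and metabolites, with quantification limit 10 ng/mL and calibration curves and QC samples in every batch. Noncompartmental analysis per subject gave geometric mean (%CV) parameters, with tmax as median (min–max).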

A short description of series [3]: Metabolite profiling in urine and faeces by LC-MS and off-line radiodetection. It is filed as in vivo, human. In short, it runs like this: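 Urine was pooled per subject to ≥80% of recovered radioactivity and concentrated. Faeces were pooled to >90% of excreted radioactivity, plus cross-subject 48-72 h and 96-120 h pools; these were acetonitrile-extracted, dried and reconstituted in acetonitrile:water 20:80. Analysis used accurate-mass LC-MS (± switching, 70 000 resolution, 100-800 amu; HCD MS/MS 17 500) with off-line radiodetection, reported as % administered radioactivity.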

For series [4] the following is noted: cited from earlier work.
The conditions of series [5]: cited from earlier work. The source holds these as a separate data set.
The conditions of series [6]: rat; cited from earlier work.
For series [7] the following is noted: nonhuman primate [NHP]; cited from earlier work.
The conditions of series [8]: cited from earlier work. The source holds these as a separate data set.
[9] abbreviates: male, human, plasma, oral, 100 mg.

Several values for one entry are separate records, joined by “and”; a condition that tells them apart may be missing. Equal entries are not always repeated. Structures can show the parent of a compound that is named as a salt. Where two headings read alike, the source gives them in different places. Where only a bound is given, the exact number is not on record here.

Consider `COc1c(O)cc(-c2nc(-c3c(C)c(Cl)c(C)[n+]([O-])c3SC[C@H](N)C(=O)O)no2)cc1[N+](=O)[O-].Cl` [BIA 9‐5049, (R)-2-((2-amino-2-carboxyethyl)thio)-5-chloro-3-(5-(3-hydroxy-4-methoxy-5-nitrophenyl)-1,2,4-oxadiazol-3-yl)-4,6-dimethylpyridine 1-oxide hydrochloride], for which the “% of total circulating radioactivity” value in series [1] is given as 3.72%.

Regarding `COc1c(O)cc(-c2nc(-c3c(C)c(Cl)c(C)[n+]([O-])c3Cl)no2)cc1[N+](=O)[O-]` [BIA 9‐1104, 2,5-dichloro-3-(5-(3-hydroxy-4-methoxy-5-nitrophenyl)-1,2,4-oxadiazol-3-yl)-4,6-dimethylpyridine 1-oxide], the “% of total circulating radioactivity” value in series [1] came out at 6.59%. For the same compound, the IC50 in the series on COMT was 429 nM.

As to `COc1c(OS(=O)(=O)O)cc(-c2nc(-c3c(C)c(Cl)c(C)[n+]([O-])c3Cl)no2)cc1[N+](=O)[O-].c1ccncc1` [BIA 9‐4584, pyridin-1-ium 5-(3-(2,5-dichloro-4,6-dimethyl-1-oxidopyridin-3-yl)-1,2,4-oxadiazol-5-yl)-2-methoxy-3-nitrophenyl sulfate], the “% of total circulating radioactivity” value in series [1] stood at 2.30%.

Turning to `Cc1c(Cl)c(C)[n+]([O-])c(Cl)c1-c1noc(-c2cc(O[C@@H]3O[C@H](C(=O)O)[C@@H](O)[C@H](O)[C@H]3O)c(O)c([N+](=O)[O-])c2)n1` [BIA 9‐1106, 3-(5-(3-((2S,3R,4S,5S,6S)-6-carboxy-3,4,5-trihydroxytetrahydro-2H-pyran-2-yloxy)-4-hydroxy-5-nitrophenyl)-1,2,4-oxadiazol-3-yl)-2,5-dichloro-4,6-dimethylpyridine 1-oxide], in series [2] (setting [9]), the AUC(0-t) worked out at 75 ng·h/mL, the concentration peaked (Cmax) at 33.6 ng/mL and the Tmax turned out to be 2 h. Further, the Tlag in series [2] (plasma) is recorded as 0.75 (0.500‐2.00) h. In addition, in [3] (average, pooled urine), the “% of the administered radioactivity in urine” value was 1.72% and < 2%.

`Cc1nc(Cl)c(-c2noc(-c3cc(O)c(O)c([N+](=O)[O-])c3)n2)c(C)c1Cl` [BIA 9‐1079, 5-(3-(2,5-dichloro-4,6-dimethylpyridin-3-yl)-1,2,4-oxadiazol-5-yl)-3-nitrobenzene-1,2-diol] gave a plasma concentration in series [2] (below the limit of quantification in almost all time points) of less than 10 ng/mL. Moreover, the IC50 in the series with COMT was 128 nM.

`COc1cc(-c2nc(-c3c(C)c(Cl)c(C)[n+]([O-])c3Cl)no2)cc([N+](=O)[O-])c1O` [BIA 9‐1101, 2,5-dichloro-3-(5-(4-hydroxy-3-methoxy-5-nitrophenyl)-1,2,4-oxadiazol-3-yl)-4,6 dimethylpyridine 1-oxide]: the “% of total circulating radioactivity” value in series [1] turned out to be 0.39%.

On to `Cc1c(Cl)c(C)[n+]([O-])c(Cl)c1-c1noc(-c2cc(O)c(O)c([N+](=O)[O-])c2)n1` [opicapone, 2,5‐dichloro‐3‐(5‐[3,4‐dihydroxy‐5‐nitrophenyl]‐1,2,4‐oxadiazol‐3‐yl)‐4,6‐dimethylpyridine 1‐oxide, reference compound], for which, in series [2] (setting [9]), the AUC(0-inf) turned out to be 1890 ng·h/mL, the AUC(0-t) amounted to 1830 ng·h/mL, the peak level (Cmax) was 600 ng/mL and the half-life was determined as 1 h. In addition, in series [2] (setting [9]), the Tmax turned out to be 2 h. Besides, the Tlag in series [2] (plasma) is given as 0.250 (0.250‐0.500) h. In addition, the “% of total circulating radioactivity” value in series [1] is 12.1%. The “% of the administered radioactivity excreted in faeces” value in series [3] (average, pooled faeces) is listed as 22.32%. Besides, the “unchanged parent observed in urine” value in [3] (in vivo) is recorded as “Only trace amounts”. Further, in series [4], the cytotoxicity entry is reported as “not to induce cytotoxicity”. In series [5], the “dose proportionality of the pharmacokinetic profile” value is reported as “dose‐proportional up to 1200 mg”. Moreover, the “fraction of the dose recovered in faeces” value in [6] is on record as “more than 70%”. For the same compound, the “fraction of the dose recovered in faeces” value in series [7] is “more than 70%”.

For the compound `COc1cc(-c2nc(-c3c(C)c(Cl)c(C)[n+]([O-])c3Cl)no2)cc([N+](=O)[O-])c1O` [BIA 9‐1100, 2,5-dichloro-3-(5-(4-hydroxy-3-methoxy-5-nitrophenyl)-1,2,4-oxadiazol-3-yl)-4,6-dimethylpyridine 1-oxide], the “% of total circulating radioactivity” value in [1] stood at 2.96%.

In the case of `Cc1c(Cl)c(C)[n+]([O-])c(Cl)c1-c1noc(-c2cc(OS(=O)(=O)O)c(O)c([N+](=O)[O-])c2)n1` [BIA 9‐1103, 5-(3-(2,5-dichloro-4,6-dimethyl-1-oxidopyridin-3-yl)-1,2,4-oxadiazol-5-yl)-2-hydroxy-3-nitrophenyl sulfate], the AUCt in series [2] (plasma, geometric mean (% CV)) is recorded as 8120 (75.7) ng.h/ml. In addition, the C max in series [2] (plasma, geometric mean (% CV)) was 115(48.7) ng/ml. Also, the Tlag in series [2] (plasma) is on record as 1.05 (1.00‐2.00) h. The “% of total circulating radioactivity” value in series [1] is recorded as 58.6%. Further, the results for the “pharmacological activity on COMT” value in the series with COMT and in the series with COMT (listed as 3‐O‐sulfate‐opicapone) were “pharmacologically inactive on COMT” and “pharmacologically inactive”, respectively. The “binding to plasma proteins” value in series [8] was “more than 98%”.

The IC50 is the concentration that inhibits the measured activity by half. A word on the AUC(0-t): it is the area under the concentration-time curve up to a stated or last time point. A lower AUC(0-t) goes with less exposure. By Cmax is commonly meant the peak of the concentration-time curve. For orientation: Tmax means the time at which the peak concentration occurs. As a reminder, the AUC(0-inf) is the area under the concentration-time curve extrapolated to infinity. High values mean high exposure, low ones low exposure. For orientation: half-life means how long it takes for the measured level to halve.
